# Source: PubChem
# RanGTP-Impb inh = inhibitors of RanGTP-importin-beta interaction, primary screen, biochemical, FRET, CFP-Ran, YFP-importin-beta, homogeneous; cell-free CFP-Ran/YFP-importin-beta FRET ratio; inhibition, % (concentration not given with the values); actives 1.1% (n = 300,000);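 active means more than half of the replicate wells show a fall in the fluorescence ratio signal beyond about 16%, limit read from the data, passing the limit was not always enough; inconclusive means exactly half of the replicate wells pass the set limit; inactive means fewer than half of replicates pass the limit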
# proKLK7 act = activators of human kallikrein-7 zymogen | P49862 | purified proKLK7, EDANS-DABCYL substrate fluorescence; 100% is mature enzyme control, 0% vehicle | activation, % at 7 µM | actives 0.9% (n = 370,000) | AID 652039;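 active means activation above the mean of all tested compounds plus 3 SD, computed per campaign excluding outliers beyond control limits, cut at about 13% in these data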
# Runt-SMMHC FRET = inhibitors of human RUNX1 Runt domain binding to CBFb-SMMHC; actives 0.74% (n = 220,000); Q01196+Q13951; inhibition, % at 20 µM; Cerulean-Runt/Venus-CBFb-SMMHC FRET ratio 530/480, 1 h;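 active means mean inhibition across duplicate retests at 20 µM reaching about 50%, limit read from the data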;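 further: inhibitors lower the FRET ratio by blocking Runt binding to CBFb-SMMHC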
# MEX-5 binding = C. elegans MEX-5 TCR-2 RNA binding activity | MEX-5/FITC-TCR2 RNA binding, fluorescence polarization; stronger effect = lower value | Q9XUB2 | actives 0.38% (n = 300,000) | activity score (negative = inhibition of binding), % at 10 µM;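 active means inhibition past about -25% in most replicates, and total fluorescence under double the plate's negative control median, limit read from the data; inconclusive means replicates evenly split on the limit, or fluorescence at least double controls; inactive means too little inhibition in most replicates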
# Target sequence (Q9XUB2 whole entry, looked up): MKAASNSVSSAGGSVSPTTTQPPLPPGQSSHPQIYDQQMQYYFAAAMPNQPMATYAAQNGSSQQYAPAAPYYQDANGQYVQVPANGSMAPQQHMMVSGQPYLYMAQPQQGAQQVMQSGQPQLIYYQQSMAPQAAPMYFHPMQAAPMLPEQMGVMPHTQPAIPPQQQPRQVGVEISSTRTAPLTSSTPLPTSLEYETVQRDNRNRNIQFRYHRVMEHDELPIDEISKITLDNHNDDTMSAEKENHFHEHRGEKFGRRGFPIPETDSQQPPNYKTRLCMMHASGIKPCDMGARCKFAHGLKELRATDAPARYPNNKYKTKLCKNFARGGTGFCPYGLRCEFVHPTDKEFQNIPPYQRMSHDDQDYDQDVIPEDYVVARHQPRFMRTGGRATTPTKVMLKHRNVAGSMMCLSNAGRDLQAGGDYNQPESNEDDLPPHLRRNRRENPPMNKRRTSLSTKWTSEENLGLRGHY
# Runt-CBFb FRET = blocks binding of human RUNX1 Runt domain to CBFb | inhibition, % at 20 µM | actives 0.46% (n = 220,000) | AID 1496 | Cerulean-Runt/Venus-CBFb FRET ratio 530/480, 1 h;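 active means inhibition over about 50% at 20 µM in the single-dose screen, limit read from the data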
#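 System: Cerulean-labeled Runt domain protein | Quantity: 100 nM of each labeled protein | Schedule: 1 h compound exposure, room temperature | Detection: Fluorescence energy transfer, 422 nm excitation, 530/480 nm emission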
# YIC counter = counter-screen: alters YIC FRET probe signal; IC50, µM; actives 40% (n = 1,000); Purified YIC probe, intramolecular FRET ratio YFP/CFP; shares compounds with RanGTP-Impb inh;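 active means fitted half-maximal inhibitory concentration no more than tenfold above the top dose tested; inconclusive means flat fit with 30 to 70% activity, or poor fit; inactive means half-maximal concentration beyond tenfold above the top dose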
# Hits are given with their value; – = inactive; ? = inconclusive; · = no result shown. Rows were chosen to be rich in hits. Some 2.1% of all compounds tested hit in one or more screens of this group.
SMILES,RanGTP-Impb inh,proKLK7 act,Runt-SMMHC FRET,MEX-5 binding,Runt-CBFb FRET,YIC counter
Cc1cccc(C)c1NC(=O)C1c2cccc[n+]2CC(=O)N1Cc1cccs1 (centres undefined),23.0,–,–,–,–,–
CC(C)NC(=O)C1CC=CCC1C(=O)O (centres undefined),25,–,–,–,–,–
COc1ccc(-c2oc3ccc(-c4ccc5c(c4)OCO5)cc3c2C#CC2(O)CCCCC2)cc1,–,–,·,–,·,·
OCCc1c[nH]c2cc(F)ccc12,–,–,·,–,·,·
CCCOc1ccc(C2C(C(=O)OC)=CN(CCOC)C=C2C(=O)OC)cc1,25.5,–,·,–,88.0,16.7
CC(C)(C)c1ccc(C(=O)NNC(=S)NCc2ccco2)cc1,–,–,–,–,–,·
CCCS(=O)(=O)c1nc(S(=O)(=O)c2ccc(C)cc2)c(NCc2ccccn2)s1,–,–,–,–,–,·
O=C(C1CCCCC1)N1CCC2CC1c1cc(Cl)ccc12 (centres undefined),·,–,·,·,·,·
CCOC(=O)COc1ccc(S(=O)(=O)NC2CC2)cc1,–,–,·,–,·,·
COCC(=O)Nc1nnc(COc2ccc(Cl)cc2)s1,26,–,–,–,–,–
C=CCn1c(SCc2c(Cl)cccc2Cl)nnc1-c1cccc(C)c1,·,–,·,·,·,·
O=[N+]([O-])c1cc(CN2CCCC2)ccc1Sc1ccc(Cl)cc1,19.4,–,–,–,–,–
CCOC(=O)c1c(N)n(CCOC(=O)c2cccs2)c2nc3ccccc3nc12,23,–,109,–,–,37
COc1ccc(CNc2ccc3c(c2)ncn3-c2ccccc2OC)cc1,29.1,–,–,–,–,–
COc1cc(NC(=O)c2cc(-c3ccc(C)cc3)on2)cc(OC)c1OC,–,–,·,–,·,·
O=C(c1cc(COc2ccc(F)cc2Cl)on1)N1CCCC(c2ccccc2)C1 (centres undefined),17.7,–,–,–,–,–
COC(=O)Cc1c(C)c2ccc(OCC(C)=O)c(C)c2oc1=O,–,–,–,–,–,·
C=CCn1c(=O)c(C(=O)Nc2ccc(C)cc2)c(O)c2ccccc21,28.2,–,·,–,·,–
CCOC(=O)c1cc2c3ccccc3n(CC)c2nc1N,–,–,–,–,–,·
CCOC(=O)/C(=N\Nc1ccc(C(C)=O)cc1)c1csc(Nc2ccccc2)n1,18,–,–,?,–,–
OC(CCCN1CCCCC1)(c1ccccc1)c1ccc(C(F)(F)F)cc1 (centres undefined),·,–,·,·,·,·
COc1ccc(-c2cc(C(F)(F)F)n3nc(C(=O)NCCN4CCOCC4)cc3n2)cc1,–,–,–,–,–,·
CCCCCC(=O)Nc1cccc(S(=O)(=O)NC2=NCCC2)c1,·,–,·,·,·,·
c1ccc(-n2nnnc2-c2cnc(-c3cccnc3)nc2-c2cccs2)cc1,17,–,–,–,–,–
Cc1cccc(C2=NN(c3ccc(Br)cc3)[C@@H](C(=O)N3CCOC3=O)[C@@H]2c2ccc(F)cc2)c1,18.0,–,–,–,–,35.1
SMILES,RanGTP-Impb inh,proKLK7 act,Runt-SMMHC FRET,MEX-5 binding,Runt-CBFb FRET,YIC counter
Fc1ccccc1N1CCN(c2nc3ccccc3n3nnnc23)CC1,17.2,–,–,–,–,27.1
Cc1c(/C=N\NC(=O)C2COc3ccccc3O2)c2ccccc2n1C (centres undefined),23,–,–,–,–,–
Cc1c(O)nc2ccccn2c1=O,–,–,–,–,–,·
CCC1CCCCN1C(=O)COc1cccc2c1CCN(C)C2=O (centres undefined),18,–,–,–,–,–
COCCCn1c(=O)/c(=C\c2ccccc2OC(F)F)s/c1=C(/C#N)C(N)=O,–,–,–,–,–,·
Cc1ccc(S(=O)(=O)NC(=O)NC2=NC(C)(C)N(c3ccc(Cl)c(Cl)c3)C(N)=N2)cc1,·,–,·,·,·,·
COc1cc(C(=O)N2CCCN(c3nc4cc(C)ccc4cc3C#N)CC2)cc(OC)c1OC,52,–,–,–,–,15
CC1Cc2cc(S(=O)(=O)NCc3ccccc3)ccc2N1C(=O)C1CC1 (centres undefined),18,–,·,–,·,–
COc1ccc(N2Cc3ccccc3/C2=N\C(=O)Nc2ccccc2)cc1,17.3,–,–,–,–,–
O=C(NNc1c2ccccc2nc2ccccc12)C12CC3CC(CC(C3)C1)C2,24.3,–,–,–,–,–
COc1cccc(-c2cc(C(F)(F)F)n3ncc(S(=O)(=O)c4ccccc4)c3n2)c1,34.9,–,–,–,–,42.6
